Test system: U2OS
Assay: Multiplex assay against U2OS
Format: toxicity, cell-based
Details: human
Method in brief: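 Live cells were stained at seeding with Hoechst33342, BioTracker Green Microtubule Cytoskeleton Dye, MitoTracker Red and Annexin V Alexa Fluor 680, then imaged on a CQ1 microscope at 37°C and 5% CO2 after compound addition. CellPathfinder machine-learning gating split cells into Hoechst high-intensity objects or normal cells. Normal cells were split into healthy, pyknosed or fragmented nuclei, and pyknosed cells into mitotic or apoptotic. Tubulin, mitochondrial-mass and membrane-permeability phenotypes are per cents of healthy-nucleus cells.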

[1] = 12 h, 1 µM, compound concentration 1 uM, replicate 1
[2] = 12 h, 1 µM, compound concentration 1 uM, replicate 2
[3] = 12 h, 10 µM, compound concentration 10 uM, replicate 1
[4] = 12 h, 10 µM, compound concentration 10 uM, replicate 2
[5] = 24 h, 1 µM, compound concentration 1 uM, replicate 1
[6] = 24 h, 1 µM, compound concentration 1 uM, replicate 2
[7] = 24 h, 10 µM, compound concentration 10 uM, replicate 1
[8] = 24 h, 10 µM, compound concentration 10 uM, replicate 2
[9] = 48 h, 1 µM, compound concentration 1 uM, replicate 1
[10] = 48 h, 1 µM, compound concentration 1 uM, replicate 2
[11] = 48 h, 10 µM, compound concentration 10 uM, replicate 1
[12] = 48 h, 10 µM, compound concentration 10 uM, replicate 2

Cc1c[nH]c2nccc(Oc3c(F)cc(Nc4cc(Cl)nc(N)n4)cc3F)c12 [BAY-549]
Population Apoptotic (%) [1]: 47%
Population Fragmented Nuclei (%) [1]: 15%
Population Healthy Nuclei (%) [1]: 66%
Population Hoechst High Intensity Objects (%) [1]: 6%
Population Membrane Permeable-Phenotype (%) [1]: 15%
Population Mitochondria Different-Phenotype (%) [1]: 12%
Population Mitotic Cells (%) [1]: 52%
Population Normal (%) [1]: 93%
Population Pyknosed Nuclei (%) [1]: 18%
Population Tubulin-Different-Phenotype (%) [1]: 21%
Total Cell Count [1]: 200
Population Apoptotic (%) [2]: 44%
Population Fragmented Nuclei (%) [2]: 12%
Population Healthy Nuclei (%) [2]: 73%
Population Hoechst High Intensity Objects (%) [2]: 5%
Population Membrane Permeable-Phenotype (%) [2]: 4%
Population Mitochondria Different-Phenotype (%) [2]: 6%
Population Mitotic Cells (%) [2]: 55%
Population Normal (%) [2]: 94%
Population Pyknosed Nuclei (%) [2]: 14%
Population Tubulin-Different-Phenotype (%) [2]: 12%
Total Cell Count [2]: 68
Population Apoptotic (%) [3]: 48%
Population Fragmented Nuclei (%) [3]: 20%
Population Healthy Nuclei (%) [3]: 59%
Population Hoechst High Intensity Objects (%) [3]: 9%
Population Membrane Permeable-Phenotype (%) [3]: 12%
Population Mitochondria Different-Phenotype (%) [3]: 19%
Population Mitotic Cells (%) [3]: 52%
Population Normal (%) [3]: 90%
Population Pyknosed Nuclei (%) [3]: 20%
Population Tubulin-Different-Phenotype (%) [3]: 16%
Total Cell Count [3]: 136
Population Apoptotic (%) [4]: 40%
Population Fragmented Nuclei (%) [4]: 17%
Population Healthy Nuclei (%) [4]: 65%
Population Hoechst High Intensity Objects (%) [4]: 6%
Population Membrane Permeable-Phenotype (%) [4]: 7%
Population Mitochondria Different-Phenotype (%) [4]: 10%
Population Mitotic Cells (%) [4]: 60%
Population Normal (%) [4]: 93%
Population Pyknosed Nuclei (%) [4]: 17%
Population Tubulin-Different-Phenotype (%) [4]: 10%
Total Cell Count [4]: 62
Population Apoptotic (%) [5]: 37%
Population Fragmented Nuclei (%) [5]: 13%
Population Healthy Nuclei (%) [5]: 70%
Population Hoechst High Intensity Objects (%) [5]: 3%
Population Membrane Permeable-Phenotype (%) [5]: 9%
Population Mitochondria Different-Phenotype (%) [5]: 10%
Population Mitotic Cells (%) [5]: 62%
Population Normal (%) [5]: 96%
Population Pyknosed Nuclei (%) [5]: 16%
Population Tubulin-Different-Phenotype (%) [5]: 18%
Total Cell Count [5]: 226
Population Apoptotic (%) [6]: 46%
Population Fragmented Nuclei (%) [6]: 8%
Population Healthy Nuclei (%) [6]: 71%
Population Membrane Permeable-Phenotype (%) [6]: 5%
Population Mitochondria Different-Phenotype (%) [6]: 7%
Population Mitotic Cells (%) [6]: 53%
Population Pyknosed Nuclei (%) [6]: 20%
Total Cell Count [6]: 77
Population Apoptotic (%) [7]: 59%
Population Fragmented Nuclei (%) [7]: 25%
Population Healthy Nuclei (%) [7]: 53%
Population Hoechst High Intensity Objects (%) [7]: 8%
Population Membrane Permeable-Phenotype (%) [7]: 12%
Population Mitochondria Different-Phenotype (%) [7]: 19%
Population Mitotic Cells (%) [7]: 40%
Population Normal (%) [7]: 91%
Population Pyknosed Nuclei (%) [7]: 21%
Population Tubulin-Different-Phenotype (%) [7]: 16%
Total Cell Count [7]: 135
Population Apoptotic (%) [8]: 71%
Population Fragmented Nuclei (%) [8]: 12%
Population Healthy Nuclei (%) [8]: 62%
Population Hoechst High Intensity Objects (%) [8]: 5%
Population Membrane Permeable-Phenotype (%) [8]: 11%
Population Mitochondria Different-Phenotype (%) [8]: 20%
Population Mitotic Cells (%) [8]: 28%
Population Normal (%) [8]: 94%
Population Pyknosed Nuclei (%) [8]: 25%
Population Tubulin-Different-Phenotype (%) [8]: 20%
Total Cell Count [8]: 59
Population Apoptotic (%) [9]: 60%
Population Healthy Nuclei (%) [9]: 64%
Population Hoechst High Intensity Objects (%) [9]: 2%
Population Membrane Permeable-Phenotype (%) [9]: 8%
Population Mitochondria Different-Phenotype (%) [9]: 13%
Population Mitotic Cells (%) [9]: 39%
Population Normal (%) [9]: 97%
Population Pyknosed Nuclei (%) [9]: 19%
Population Tubulin-Different-Phenotype (%) [9]: 20%
Total Cell Count [9]: 302
Population Apoptotic (%) [10]: 66%
Population Fragmented Nuclei (%) [10]: 15%
Population Healthy Nuclei (%) [10]: 73%
Population Hoechst High Intensity Objects (%) [10]: 0%
Population Membrane Permeable-Phenotype (%) [10]: 11%
Population Mitochondria Different-Phenotype (%) [10]: 20%
Population Mitotic Cells (%) [10]: 33%
Population Normal (%) [10]: 99%
Population Pyknosed Nuclei (%) [10]: 11%
Population Tubulin-Different-Phenotype (%) [10]: 28%
Total Cell Count [10]: 106
Population Apoptotic (%) [11]: 60%
Population Fragmented Nuclei (%) [11]: 34%
Population Healthy Nuclei (%) [11]: 41%
Population Hoechst High Intensity Objects (%) [11]: 5%
Population Membrane Permeable-Phenotype (%) [11]: 17%
Population Mitochondria Different-Phenotype (%) [11]: 46%
Population Mitotic Cells (%) [11]: 40%
Population Normal (%) [11]: 94%
Population Pyknosed Nuclei (%) [11]: 24%
Population Tubulin-Different-Phenotype (%) [11]: 19%
Total Cell Count [11]: 132
Population Apoptotic (%) [12]: 76%
Population Fragmented Nuclei (%) [12]: 12%
Population Healthy Nuclei (%) [12]: 63%
Population Hoechst High Intensity Objects (%) [12]: 8%
Population Membrane Permeable-Phenotype (%) [12]: 25%
Population Mitochondria Different-Phenotype (%) [12]: 51%
Population Mitotic Cells (%) [12]: 23%
Population Normal (%) [12]: 91%
Population Pyknosed Nuclei (%) [12]: 23%
Population Tubulin-Different-Phenotype (%) [12]: 28%
Total Cell Count [12]: 60
